Laboratory results: article PMC5836871 (Journal of Clinical Pharmacology, 2017)
“And” between values parts separate entries of the source, which are not always exact repeats. Equal values may be shown once. Read-outs that look alike come from different tables or passages of the source. Marks after values point to notes of the source that are not given here.

Key:
[1] = type: in vivo, human; settings: for AUC0–∞ of metabolite, gMean (gCV%) / Cmax of metabolite, gMean (gCV%) / t1/2, gMean (gCV%) / fe0–72 (fraction excreted unchanged in urine), gMean (gCV%): single oral nintedanib 100 mg
Summary of the method: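 Single oral 100 mg dose of test compound as soft-gelatin capsule, fed. Adults 18–79 y, BMI 18.5–34 kg/m2: Child-Pugh A (score 5–6) or B (7–9) hepatic impairment, plus matched healthy controls. Plasma sampled to day 8 for parent and metabolites. AUC0–∞, Cmax and AUC0–tz compared by log-scale ANOVA (hepatic status fixed, matched pair random); other parameters descriptive.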

[2] = type: in vitro ADME, human; settings: for Protein-bound fraction, mean ± SD: plasma spiked with 100 ng/mL 14C-labeled compound
Summary of the method: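 Predose plasma from Child-Pugh A, Child-Pugh B and matched healthy subjects was spiked ex vivo with 100 ng/mL [14C]-labelled test compound or its [14C]-labelled metabolite. Binding was measured in vitro by equilibrium dialysis, with radioactivity quantified by liquid scintillation counting. The protein-bound fraction is reported as the group mean ± SD.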

P‐glycoprotein = settings: cited from earlier work
Safety and tolerability = type: in vivo, human
Summary of the method: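 Open-label, parallel-group, matched-group phase 1 study in adults aged 18–79 with BMI 18.5–34 kg/m2 (Child-Pugh A, Child-Pugh B, and healthy subjects matched by age, weight, race, smoking and sex). Each subject took one oral soft-gelatin capsule with 240 mL water, fed. AEs were recorded from dosing to the end of the 28-day follow-up and coded by MedDRA v17.1. Relatedness was judged by the investigator.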

[3] = cited from earlier work
[4] = ref BI, data on file, cited from earlier work
[5] = Child-Pugh A subjects vs healthy subjects
[6] = Child-Pugh A, Child-Pugh B, healthy subjects
[7] = Child-Pugh B subjects vs healthy subjects
[8] = Child-Pugh A matched healthy subjects (n = 8)
[9] = Child-Pugh B matched healthy subjects (n = 8)
[10] = single 100 mg dose, Child-Pugh A (n = 8)
[11] = single 100 mg dose, Child-Pugh B (n = 8)
[12] = single 100 mg dose, Healthy (n = 17)
[13] = Child-Pugh A vs matched healthy subjects
[14] = Child-Pugh B vs matched healthy subjects

CN1CCN(CC(=O)N(C)c2ccc(N/C(=C3\C(=O)Nc4cc(C(=O)O[C@@H]5O[C@H](C(=O)O)[C@@H](O)[C@H](O)[C@H]5O)ccc43)c3ccccc3)cc2)CC1 [BIBF 1202 glucuronide]
AUC0–∞, fold higher than in healthy subjects [1, 5]: ~1.5 fold
Cmax, comparison across groups [1, 6]: comparable across groups
AUC0–∞, fold higher than in healthy subjects [1, 7]: ~3.5 fold
AUC0–∞ of metabolite, gMean (gCV%) ([1]; Child-Pugh A (n = 8)): 1040 (95.9) ng∙h/mL
Cmax of metabolite, gMean (gCV%) ([1]; Child-Pugh A (n = 8)): 15.1 (113) ng/mL
t1/2, gMean (gCV%) ([1]; Child-Pugh A (n = 8)): 41.1 (45.5) h
AUC0–∞ of metabolite, gMean (gCV%) [1, 8]: 657 (66.8) ng∙h/mL
Cmax of metabolite, gMean (gCV%) [1, 8]: 11.4 (62.0) ng/mL
t1/2, gMean (gCV%) [1, 8]: 31.9 (34.1) h
AUC0–∞ of metabolite, gMean (gCV%) ([1]; Child-Pugh B (n = 8)): 2650 (285) ng∙h/mL
Cmax of metabolite, gMean (gCV%) ([1]; Child-Pugh B (n = 8)): 19.6 (201) ng/mL
t1/2, gMean (gCV%) ([1]; Child-Pugh B (n = 8)): 57.4 (114) h
AUC0–∞ of metabolite, gMean (gCV%) [1, 9]: 761 (69.1) ng∙h/mL
Cmax of metabolite, gMean (gCV%) [1, 9]: 12.7 (76.2) ng/mL
t1/2, gMean (gCV%) [1, 9]: 28.3 (21.9) h

CN1CCN(CC(=O)N(C)c2ccc(N/C(=C3\C(=O)Nc4cc(C(=O)O)ccc43)c3ccccc3)cc2)CC1 [BIBF 1202]
Protein-bound fraction, mean ± SD ([2]; Child-Pugh A (n = 8)): 81.2 ± 3.6%
Protein-bound fraction, mean ± SD ([2]; Child-Pugh B (n = 8)): 82.4 ± 5.5%
Protein-bound fraction, mean ± SD ([2]; Healthy (n = 17)): 85.0 ± 3.0%
Exposure, fold higher than in healthy subjects [1, 5]: ~2 fold
AUC0–∞, fold higher than in healthy subjects [1, 7]: ~17 fold
Cmax, fold higher than in healthy subjects [1, 7]: 9 fold
AUC0–∞ of metabolite, gMean (gCV%) ([1]; Child-Pugh A (n = 8)): 216 (81.8) ng∙h/mL
Cmax of metabolite, gMean (gCV%) ([1]; Child-Pugh A (n = 8)): 17.4 (47.1) ng/mL
t1/2, gMean (gCV%) ([1]; Child-Pugh A (n = 8)): 39.1 (53.8) h
AUC0–∞ of metabolite, gMean (gCV%) [1, 8]: 86.8 (48.8) ng∙h/mL
Cmax of metabolite, gMean (gCV%) [1, 8]: 7.55 (56.2) ng/mL
t1/2, gMean (gCV%) [1, 8]: 24.7 (65.1) h
AUC0–∞ of metabolite, gMean (gCV%) ([1]; Child-Pugh B (n = 8)): 1190 (86.4) ng∙h/mL
Cmax of metabolite, gMean (gCV%) ([1]; Child-Pugh B (n = 8)): 60.7 (75.2) ng/mL
t1/2, gMean (gCV%) ([1]; Child-Pugh B (n = 8)): 46.9 (16.6) h
AUC0–∞ of metabolite, gMean (gCV%) [1, 9]: 70.4 (38.7) ng∙h/mL
Cmax of metabolite, gMean (gCV%) [1, 9]: 6.47 (57.5) ng/mL
t1/2, gMean (gCV%) [1, 9]: 23.6 (50.1) h

COC(=O)c1ccc2c(c1)NC(=O)/C2=C(\Nc1ccc(N(C)C(=O)CN2CCN(C)CC2)cc1)c1ccccc1 [Nintedanib]
P-glycoprotein substrate (P‐glycoprotein): substrate of P‐glycoprotein
Protein-bound fraction ([2]; across the groups): > 99%
Severe or serious AEs (Safety and tolerability; all groups, single 100 mg dose): No severe or serious AEs were reported
Tolerability (Safety and tolerability; all groups, single dose of 100 mg): well tolerated
Diarrhea (Safety and tolerability; [10]): 0 n (%)
Headache (Safety and tolerability; [10]): 0 n (%)
Nausea (Safety and tolerability; [10]): 0 n (%)
Pruritus (Safety and tolerability; [10]): 0 n (%)
Skin irritation (Safety and tolerability; [10]): 0 n (%)
Vomiting (Safety and tolerability; [10]): 0 n (%)
Diarrhea (Safety and tolerability; [11]): 1 (12.5) n (%)
Headache (Safety and tolerability; [11]): 0 n (%)
Nausea (Safety and tolerability; [11]): 1 (12.5) n (%)
Pruritus (Safety and tolerability; [11]): 1 (12.5) n (%)
Skin irritation (Safety and tolerability; [11]): 1 (12.5) n (%)
Subjects with any AE (Safety and tolerability; [11]): 3 n (%) and 3 (37.5) n (%)
Vomiting (Safety and tolerability; [11]): 0 n (%)
Diarrhea (Safety and tolerability; [12]): 0 n (%)
Headache (Safety and tolerability; [12]): 1 (5.9) n (%)
Nausea (Safety and tolerability; [12]): 2 (11.8) n (%)
Pruritus (Safety and tolerability; [12]): 0 n (%)
Skin irritation (Safety and tolerability; [12]): 0 n (%)
Subjects with any AE (Safety and tolerability; [12]): 3 n (%) and 3 (17.6) n (%)
Vomiting (Safety and tolerability; [12]): 1 (5.9) n (%)
Time of absorption (delay by food) ([3]; after food intake): ~4 h
Terminal half-life [3]: 10 to 15 h
Time of absorption (delay by food) ([3]; fasted conditions): approximately 2 hours
Exposure increase when administered after food intake ([3]; fed vs fasted): approximately 20%
Total body clearance ([3]; healthy subjects): 1390 mL/min
Elimination through biliary/fecal excretion ([3]; in vivo): > 90%
Absolute bioavailability ([3]; nintedanib 100 mg in healthy volunteers): approximately 5%
Time to steady state ([3]; of dosing): ≤ 7 days
Time to maximum plasma concentration ([3]; oral administration): 2 to 4 h
Time to maximum plasma concentrations ([4]; Asian (n = 39) and European (n = 32) patients with impaired hepatic function and advanced HCC): 2 to 3 h
Exposure, fold higher in group II compared with group I ([4]; group II: ALT or AST >2 to ≤5 × ULN or Child-Pugh score 7, group I: ALT and AST ≤ 2 × ULN and Child-Pugh score 5–6): ~2 fold
Exposure, fold higher than in healthy subjects [1, 5]: ~2 fold
AUC0–tz, adjusted gMean ratio [1, 13]: 216.8%
AUC0–∞, adjusted gMean ratio [1, 13]: 215.4%
Cmax, adjusted gMean ratio [1, 13]: 221.8%
Renal clearance, comparison across groups [1, 6]: comparable across groups
Exposure, fold higher than in healthy subjects [1, 7]: ~8 fold
AUC0–tz, adjusted gMean ratio [1, 14]: 870.7%
AUC0–∞, adjusted gMean ratio [1, 14]: 867.1%
Cmax, adjusted gMean ratio [1, 14]: 761.0%
Time at which Cmax was reached, range ([1]; individual range across all groups): 1 to 8 h
Median time at which Cmax was reached ([1]; medians across Child-Pugh A, Child-Pugh B and healthy subjects): 3 to 4 h
fe0–72 (fraction excreted unchanged in urine), gMean (gCV%) ([1]; Child-Pugh A (n = 8)): 0.204 (96.2) %
fe0–72 (fraction excreted unchanged in urine), gMean (gCV%) [1, 8]: 0.102 (37.9) %
fe0–72 (fraction excreted unchanged in urine), gMean (gCV%) ([1]; Child-Pugh B (n = 7)): 0.543 (31.7)^b %
fe0–72 (fraction excreted unchanged in urine), gMean (gCV%) [1, 9]: 0.0945 (28.7) %
